The target in data set [1] is 5-hydroxytryptamine receptor 4 (Cavia porcellus, UniProt O70528). The experiment in a line: Inhibition of 5-HT-evoked 5-HT4 receptor-mediated contractions in the guinea pig distal colon longitudinal muscle myenteric plexus (LMMP). The format is functional.
In data set [2] the target is Serotonin 3 (5-HT3) receptor. The experiment in a line: Tested against 5-hydroxytryptamine 3 receptor in experiment 2. The data set is classed as protein-complex assay.
In a further data set the target is D(3) dopamine receptor (Homo sapiens, UniProt P35462). The experiment in a line: Tested against dopamine receptor D3 using cloned human receptor expressed in CHO cells radiolabeled with [125I]iodosulpiride. The format is cell-based. In outline: (§1)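 Competition binding on cloned human D2 or D3 receptors expressed in CHO cells, radiolabelled with [¹²⁵I]iodosulpride.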

Data set [3] concerns the target T1, 5-hydroxytryptamine receptor 2C (Homo sapiens, UniProt P28335).
T1 sequence (P28335 whole entry): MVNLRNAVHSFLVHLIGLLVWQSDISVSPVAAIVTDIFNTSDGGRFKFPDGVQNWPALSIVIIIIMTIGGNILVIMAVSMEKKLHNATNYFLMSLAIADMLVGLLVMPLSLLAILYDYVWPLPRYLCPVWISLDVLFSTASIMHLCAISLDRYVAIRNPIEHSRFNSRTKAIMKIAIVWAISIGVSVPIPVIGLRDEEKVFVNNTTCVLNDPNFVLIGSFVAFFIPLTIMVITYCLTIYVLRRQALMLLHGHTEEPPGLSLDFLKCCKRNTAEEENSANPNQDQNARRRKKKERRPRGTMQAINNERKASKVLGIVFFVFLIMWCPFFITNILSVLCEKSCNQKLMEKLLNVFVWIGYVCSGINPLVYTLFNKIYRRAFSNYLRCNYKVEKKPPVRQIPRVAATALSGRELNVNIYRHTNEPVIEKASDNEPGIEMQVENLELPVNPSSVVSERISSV
Put plainly: Tested against 5-hydroxytryptamine 2C receptor in experiment 2.

In data set [4] the target is Beta-1 adrenergic receptor (Homo sapiens, UniProt P08588). The experiment in a line: Tested against Beta-1 adrenergic receptor.
The target of data set [5] is 5-hydroxytryptamine receptor 1D (Homo sapiens, UniProt P28221). The experiment in a line: Tested against 5-hydroxytryptamine 1D receptor.
The target of data set [6] is T2, Alpha-1D adrenergic receptor (Rattus norvegicus, UniProt P23944).
T2 sequence (P23944 whole entry): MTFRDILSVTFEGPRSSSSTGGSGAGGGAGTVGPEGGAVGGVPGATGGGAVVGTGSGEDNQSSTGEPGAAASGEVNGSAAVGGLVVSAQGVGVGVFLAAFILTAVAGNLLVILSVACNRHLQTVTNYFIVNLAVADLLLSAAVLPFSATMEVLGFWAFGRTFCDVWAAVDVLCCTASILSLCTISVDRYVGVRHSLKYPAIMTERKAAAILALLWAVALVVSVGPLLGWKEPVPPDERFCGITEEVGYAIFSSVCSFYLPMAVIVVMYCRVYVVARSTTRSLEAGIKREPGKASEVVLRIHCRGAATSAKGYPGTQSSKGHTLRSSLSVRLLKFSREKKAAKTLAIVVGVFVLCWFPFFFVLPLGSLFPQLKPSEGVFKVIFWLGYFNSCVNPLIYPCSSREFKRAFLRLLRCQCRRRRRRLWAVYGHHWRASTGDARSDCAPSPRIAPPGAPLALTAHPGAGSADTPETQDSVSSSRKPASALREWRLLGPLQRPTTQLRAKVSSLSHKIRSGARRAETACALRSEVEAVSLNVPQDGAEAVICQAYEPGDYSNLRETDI
Put plainly: Tested against adrenergic alpha-1 receptor radiolabeled with [3H]7-methoxyprazosin. In outline: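 α1-Adrenoceptor binding, radiolabelled with [³H]-7-methoxyprazosin.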

In data set [7] the target is T3, Alpha-2A adrenergic receptor (Homo sapiens, UniProt P08913).
T3 sequence (P08913 whole entry): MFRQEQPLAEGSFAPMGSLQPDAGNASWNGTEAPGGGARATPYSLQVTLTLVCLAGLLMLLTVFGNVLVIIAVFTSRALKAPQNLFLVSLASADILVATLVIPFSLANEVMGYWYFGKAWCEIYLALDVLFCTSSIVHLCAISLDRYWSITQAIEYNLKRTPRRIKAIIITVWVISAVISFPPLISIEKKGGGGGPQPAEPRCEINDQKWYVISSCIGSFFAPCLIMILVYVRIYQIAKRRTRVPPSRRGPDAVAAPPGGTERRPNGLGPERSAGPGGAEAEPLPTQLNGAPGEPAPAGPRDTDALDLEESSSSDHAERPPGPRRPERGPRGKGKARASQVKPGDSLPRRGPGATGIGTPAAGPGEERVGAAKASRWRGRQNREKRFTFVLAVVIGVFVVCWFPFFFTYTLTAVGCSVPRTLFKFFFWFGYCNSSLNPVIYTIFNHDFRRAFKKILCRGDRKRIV
The experiment in a line: Tested against adrenergic alpha-2 receptor.

Data set [8] is described as follows: Concentration-dependent rightward shift of the 5-HT curve yielding an apparent pA2. The format is ADME.
The target of data set [9] is 5-hydroxytryptamine receptor 2A (Homo sapiens, UniProt P28223). The experiment in a line: Tested against 5-hydroxytryptamine 2A receptor.
Data set [10] addresses 5-hydroxytryptamine receptor 1E (Homo sapiens, UniProt P28566). The experiment in a line: Tested for binding affinity towards cloned human 5-hydroxytryptamine 1E receptor using [3H]5-HT as radioligand. In outline: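 Radioligand binding on the cloned human 5-HT1E receptor, labelled with [³H]-5-HT.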
Data set [11] in a line: Partition coefficient (logP). The settings on record: octanol/water. The format is physicochemical.
For data set [12], the target named is Serotonin 3 (5-HT3) receptor. The experiment in a line: Tested against 5-hydroxytryptamine 3 receptor in experiment 1. The format is protein-complex assay.
In data set [13] the target is Beta-2 adrenergic receptor (Homo sapiens, UniProt P07550). Put plainly: Tested against Beta-2 adrenergic receptor.
Data set [14] in a line: Acid dissociation constant was determined. The data set is classed as ADME.
The target of data set [15] is T1, 5-hydroxytryptamine receptor 2C. The experiment in a line: Tested agains t5-hydroxytryptamine 2C receptor in experiment 1.
Data set [16] concerns the target T4, 5-hydroxytryptamine receptor 1A (Mus musculus, UniProt Q64264).
T4 sequence (Q64264 whole entry): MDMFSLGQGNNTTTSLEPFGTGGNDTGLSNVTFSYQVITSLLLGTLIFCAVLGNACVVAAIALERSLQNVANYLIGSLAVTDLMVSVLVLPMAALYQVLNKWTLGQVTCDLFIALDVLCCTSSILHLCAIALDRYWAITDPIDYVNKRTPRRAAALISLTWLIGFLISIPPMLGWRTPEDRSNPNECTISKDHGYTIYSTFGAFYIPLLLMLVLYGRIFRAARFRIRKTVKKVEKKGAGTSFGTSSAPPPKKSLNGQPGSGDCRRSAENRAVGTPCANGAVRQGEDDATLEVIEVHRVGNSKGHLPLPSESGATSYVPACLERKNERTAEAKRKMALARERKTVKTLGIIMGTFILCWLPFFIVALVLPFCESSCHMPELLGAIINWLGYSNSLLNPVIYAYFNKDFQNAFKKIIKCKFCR
Put plainly: Tested against 5-hydroxytryptamine 1A receptor.

In a further data set the target is D(1A) dopamine receptor (Mus musculus, UniProt Q61616). Put plainly: Tested against dopamine receptor D1.
For another data set, the target named is D(2) dopamine receptor (Homo sapiens, UniProt P14416). The experiment in a line: Tested against dopamine receptor D2 using cloned human receptor expressed in CHO cells radiolabeled with [125I]iodosulpiride. The data set is classed as cell-based. The gist of the method:
as §1

A value given as a limit tells only on which side of the number the result lay.

For orientation: IC50 means the concentration that gives 50% inhibition. High values mean weaker potency in that assay, low ones greater potency in that assay. The Ki is the equilibrium dissociation constant of an inhibitor or competing ligand from its target. One may read the pA2 as the negative logarithm of the molar antagonist concentration that doubles the agonist concentration needed for the same response. A word on the logP: it is the decadic logarithm of the partition coefficient of the neutral form, usually between octanol and water. High values mean higher lipophilicity, low ones lower lipophilicity. One may read the pKa as the pH at which an ionisable group is half protonated. A high value points to a group that holds its proton tightly.

5-hydroxytryptamine receptor 4, sequence (O70528 whole entry): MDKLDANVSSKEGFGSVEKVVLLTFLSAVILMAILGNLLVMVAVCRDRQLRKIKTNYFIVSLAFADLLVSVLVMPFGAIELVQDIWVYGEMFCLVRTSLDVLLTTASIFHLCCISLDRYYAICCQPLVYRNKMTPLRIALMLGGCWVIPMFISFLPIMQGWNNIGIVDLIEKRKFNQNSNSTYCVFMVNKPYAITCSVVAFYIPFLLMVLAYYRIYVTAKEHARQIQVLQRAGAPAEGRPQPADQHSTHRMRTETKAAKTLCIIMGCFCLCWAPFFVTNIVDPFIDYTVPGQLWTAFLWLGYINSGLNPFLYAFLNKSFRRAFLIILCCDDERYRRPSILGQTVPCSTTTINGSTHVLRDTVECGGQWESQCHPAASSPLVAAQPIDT
D(1A) dopamine receptor, sequence (Q61616 whole entry): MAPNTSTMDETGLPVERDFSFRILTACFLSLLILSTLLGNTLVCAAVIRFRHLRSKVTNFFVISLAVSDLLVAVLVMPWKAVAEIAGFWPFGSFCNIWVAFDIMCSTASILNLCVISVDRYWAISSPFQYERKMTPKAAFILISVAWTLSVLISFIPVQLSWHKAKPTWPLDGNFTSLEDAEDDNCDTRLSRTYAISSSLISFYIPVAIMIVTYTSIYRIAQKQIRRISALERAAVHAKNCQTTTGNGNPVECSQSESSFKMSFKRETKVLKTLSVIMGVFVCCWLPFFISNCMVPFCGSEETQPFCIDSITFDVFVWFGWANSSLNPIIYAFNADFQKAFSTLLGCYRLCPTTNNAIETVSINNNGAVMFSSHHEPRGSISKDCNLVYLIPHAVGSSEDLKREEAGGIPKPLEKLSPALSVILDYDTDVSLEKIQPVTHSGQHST
5-hydroxytryptamine receptor 1E, sequence (P28566 whole entry): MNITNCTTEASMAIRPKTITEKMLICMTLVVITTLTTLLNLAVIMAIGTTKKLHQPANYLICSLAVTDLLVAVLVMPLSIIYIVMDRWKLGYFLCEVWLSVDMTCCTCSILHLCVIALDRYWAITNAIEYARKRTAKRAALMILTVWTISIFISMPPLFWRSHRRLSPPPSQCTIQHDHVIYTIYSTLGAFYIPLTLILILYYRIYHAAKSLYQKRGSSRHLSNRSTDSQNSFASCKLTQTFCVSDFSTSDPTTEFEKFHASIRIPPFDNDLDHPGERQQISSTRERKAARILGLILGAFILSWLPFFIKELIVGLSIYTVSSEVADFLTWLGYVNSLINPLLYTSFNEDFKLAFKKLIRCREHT
5-hydroxytryptamine receptor 2A, sequence (P28223 whole entry): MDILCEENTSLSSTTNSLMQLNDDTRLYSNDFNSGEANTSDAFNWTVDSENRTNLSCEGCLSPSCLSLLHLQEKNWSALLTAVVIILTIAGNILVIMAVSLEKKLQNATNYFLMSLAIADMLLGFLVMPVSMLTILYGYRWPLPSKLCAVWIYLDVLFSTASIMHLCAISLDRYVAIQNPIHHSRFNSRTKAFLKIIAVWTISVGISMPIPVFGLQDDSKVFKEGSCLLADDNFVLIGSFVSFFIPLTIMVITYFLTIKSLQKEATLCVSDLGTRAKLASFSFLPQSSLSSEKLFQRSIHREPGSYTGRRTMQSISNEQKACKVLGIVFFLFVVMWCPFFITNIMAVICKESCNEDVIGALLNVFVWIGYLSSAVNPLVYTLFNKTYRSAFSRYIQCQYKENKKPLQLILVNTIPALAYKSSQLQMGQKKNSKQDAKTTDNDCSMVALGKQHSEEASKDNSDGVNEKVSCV
Beta-1 adrenergic receptor, sequence (P08588 whole entry): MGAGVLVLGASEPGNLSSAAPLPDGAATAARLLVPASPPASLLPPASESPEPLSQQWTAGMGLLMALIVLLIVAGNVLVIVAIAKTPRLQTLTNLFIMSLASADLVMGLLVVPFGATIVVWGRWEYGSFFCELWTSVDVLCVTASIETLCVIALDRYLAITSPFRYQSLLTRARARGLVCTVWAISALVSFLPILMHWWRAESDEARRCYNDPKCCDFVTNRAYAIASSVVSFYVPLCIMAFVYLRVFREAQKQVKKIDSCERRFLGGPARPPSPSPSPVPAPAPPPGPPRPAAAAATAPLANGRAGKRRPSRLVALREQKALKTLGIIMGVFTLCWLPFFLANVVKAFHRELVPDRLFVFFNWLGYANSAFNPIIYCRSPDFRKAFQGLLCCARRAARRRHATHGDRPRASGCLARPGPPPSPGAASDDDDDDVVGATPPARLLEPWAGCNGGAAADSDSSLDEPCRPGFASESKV
D(2) dopamine receptor, sequence (P14416 whole entry): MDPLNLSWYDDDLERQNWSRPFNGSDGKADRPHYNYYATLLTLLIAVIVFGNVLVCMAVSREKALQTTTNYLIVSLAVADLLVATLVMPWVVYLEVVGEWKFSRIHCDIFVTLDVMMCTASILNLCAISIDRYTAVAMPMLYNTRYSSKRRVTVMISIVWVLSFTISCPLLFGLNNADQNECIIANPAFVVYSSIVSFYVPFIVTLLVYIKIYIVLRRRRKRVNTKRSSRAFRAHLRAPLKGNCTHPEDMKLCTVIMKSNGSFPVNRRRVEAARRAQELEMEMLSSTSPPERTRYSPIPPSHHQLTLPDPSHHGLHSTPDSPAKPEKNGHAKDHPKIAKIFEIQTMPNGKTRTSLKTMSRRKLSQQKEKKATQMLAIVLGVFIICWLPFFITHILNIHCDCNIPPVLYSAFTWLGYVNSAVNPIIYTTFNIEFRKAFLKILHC
D(3) dopamine receptor, sequence (P35462 whole entry): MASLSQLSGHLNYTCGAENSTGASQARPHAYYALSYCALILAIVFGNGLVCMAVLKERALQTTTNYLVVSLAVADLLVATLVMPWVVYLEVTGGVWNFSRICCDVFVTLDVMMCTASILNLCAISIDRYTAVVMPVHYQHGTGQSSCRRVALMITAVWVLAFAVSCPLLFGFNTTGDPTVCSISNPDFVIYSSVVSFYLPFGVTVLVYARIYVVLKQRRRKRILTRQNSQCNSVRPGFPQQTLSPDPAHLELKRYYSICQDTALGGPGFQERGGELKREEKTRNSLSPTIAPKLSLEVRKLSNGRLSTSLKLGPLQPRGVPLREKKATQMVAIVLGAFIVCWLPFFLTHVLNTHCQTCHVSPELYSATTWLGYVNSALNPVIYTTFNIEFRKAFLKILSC
5-hydroxytryptamine receptor 1D, sequence (P28221 whole entry): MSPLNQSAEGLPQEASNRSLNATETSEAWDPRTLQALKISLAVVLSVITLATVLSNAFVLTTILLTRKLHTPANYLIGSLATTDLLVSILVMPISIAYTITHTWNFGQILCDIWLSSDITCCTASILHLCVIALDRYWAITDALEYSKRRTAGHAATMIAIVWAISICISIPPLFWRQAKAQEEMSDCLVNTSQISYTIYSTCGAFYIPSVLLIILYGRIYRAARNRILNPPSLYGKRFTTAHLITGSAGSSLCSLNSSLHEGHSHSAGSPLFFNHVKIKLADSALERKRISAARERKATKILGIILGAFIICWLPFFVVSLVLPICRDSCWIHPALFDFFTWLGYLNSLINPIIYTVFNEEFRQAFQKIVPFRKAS
Beta-2 adrenergic receptor, sequence (P07550 whole entry): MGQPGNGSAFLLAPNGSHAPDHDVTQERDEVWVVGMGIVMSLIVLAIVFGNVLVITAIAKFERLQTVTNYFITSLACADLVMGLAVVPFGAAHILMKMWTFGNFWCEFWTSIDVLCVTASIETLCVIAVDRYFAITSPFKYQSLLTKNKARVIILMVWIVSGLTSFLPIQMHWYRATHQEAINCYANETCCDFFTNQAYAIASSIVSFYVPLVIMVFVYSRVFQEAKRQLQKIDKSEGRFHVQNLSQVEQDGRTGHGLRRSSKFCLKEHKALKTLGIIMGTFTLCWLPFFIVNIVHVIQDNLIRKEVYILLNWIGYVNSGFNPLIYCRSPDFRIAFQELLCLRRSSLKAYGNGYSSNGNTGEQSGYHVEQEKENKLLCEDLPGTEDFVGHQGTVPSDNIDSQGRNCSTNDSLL

The compound `CCCCN1CCC(COC(=O)c2cccc3c2OCCCO3)CC1` had an IC50 in [1] of 50.1 nM.
Turning to `CCCCN1CCC(COC(=O)c2cc(Cl)c(N)c3c2OCCO3)CC1`, the “Log Ki” value in data set [2] is reported as -6.7; in [12], -6.6. For the same compound, the Ki is greater than 1000 nM at D(3) dopamine receptor; 79.4 nM in [3]; greater than 1000 nM in data set [4]; greater than 10000 nM in [5]; greater than 1000 nM in data set [6]; greater than 1000 nM in [7]. Moreover, the inhibition constant Ki in [9] is greater than 1000 nM; in [10], greater than 10000 nM; in [13], greater than 1000 nM; in [15] it was 126 nM; in data set [16], greater than 1000 nM; at D(1A) dopamine receptor it was greater than 1000 nM. This compound also had a Ki at D(2) dopamine receptor greater than 10000 nM. Further, in data set [8], the pA2 turned out to be 10.8. The logP in data set [11] amounted to 4.86. Further, the IC50 in [1] was 0.1 nM. Also, the pKa in [14] was 10.4.
`CN1[C@@H]2CC[C@H]1C[C@@H](OC(=O)c1c[nH]c3ccccc13)C2` [TROPISETRON] gave a half-maximal inhibitory concentration (IC50) in [1] of 3160 nM.
In the case of `CCN(CC)CCOC(=O)c1cc(Cl)c(N)cc1OC`, half-maximal inhibition in data set [1] (IC50) was put at 251 nM.
The same measure, in the same setting: in the case of `CCCCN1CCC(COC(=O)c2cccc3c2OCCO3)CC1` it was 6.31 nM; in that of `CCCCN1CCC(COC(=O)c2cc(Cl)c(N)cc2OC)CC1`, 1 nM.
Same read-out and setting: in the case of `CCCCN1CCC(CNC(=O)c2cc(Cl)c(N)cc2OC)CC1` it was 10 nM; in that of `CCCCN1CCC(COC(=O)c2cccc3c2OCO3)CC1`, 63.1 nM.

Source of the values: ChEMBL document CHEMBL1126562, “(1-Butyl-4-piperidinyl)methyl 8-amino-7-chloro-1,4-benzodioxane-5-carboxylate hydrochloride: a highly potent and selective 5-HT4 receptor antagonist derived from metoclopramide” (J Med Chem, 1993).
